From the M2OR odorant receptor database

How the values were obtained:
Details in all cases: stereoisomer not certain
[1] = target: T1, UniProt Q8VG53
T1 sequence (whole entry): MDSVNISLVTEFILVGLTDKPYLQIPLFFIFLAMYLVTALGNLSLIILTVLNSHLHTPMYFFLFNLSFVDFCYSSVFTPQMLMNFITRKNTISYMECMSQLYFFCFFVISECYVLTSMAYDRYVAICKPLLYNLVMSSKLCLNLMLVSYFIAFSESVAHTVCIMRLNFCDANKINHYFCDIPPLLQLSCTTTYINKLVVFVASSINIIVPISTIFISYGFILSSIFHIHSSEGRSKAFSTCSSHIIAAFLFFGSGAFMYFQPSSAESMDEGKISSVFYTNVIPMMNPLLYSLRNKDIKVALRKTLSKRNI
How it was run: (§1)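 Whether a receptor–molecule pair is responsive (active) rests on the original authors' judgment that its measured signal was statistically different from baseline. Pairs without that judgment are non-responsive (inactive). Sources used varied assay methods, commonly transient luciferase assays in mammalian cell lines.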

[2] = target: T2, UniProt Q8VG64
T2 sequence (whole entry): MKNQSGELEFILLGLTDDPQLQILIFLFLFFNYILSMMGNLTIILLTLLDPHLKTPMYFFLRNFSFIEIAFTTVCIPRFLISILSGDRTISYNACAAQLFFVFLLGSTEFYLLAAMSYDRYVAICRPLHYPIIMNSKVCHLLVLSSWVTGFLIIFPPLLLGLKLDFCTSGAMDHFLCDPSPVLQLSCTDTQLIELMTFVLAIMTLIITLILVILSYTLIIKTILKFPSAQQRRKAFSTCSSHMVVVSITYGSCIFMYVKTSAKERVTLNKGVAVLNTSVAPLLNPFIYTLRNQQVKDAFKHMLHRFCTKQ
How it was run: as §1

[3] = target: T3, UniProt Q8VG77
T3 sequence (whole entry): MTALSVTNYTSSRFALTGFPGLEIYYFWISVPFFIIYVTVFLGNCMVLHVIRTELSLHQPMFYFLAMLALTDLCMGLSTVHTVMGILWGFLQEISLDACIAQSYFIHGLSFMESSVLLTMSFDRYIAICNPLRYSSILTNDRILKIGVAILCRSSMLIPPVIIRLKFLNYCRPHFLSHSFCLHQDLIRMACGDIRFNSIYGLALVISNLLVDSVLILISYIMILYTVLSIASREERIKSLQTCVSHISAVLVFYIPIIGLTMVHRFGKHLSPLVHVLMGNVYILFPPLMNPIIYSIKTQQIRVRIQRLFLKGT
How it was run: as §1

[4] = target: T4, UniProt Q8VG96
T4 sequence (whole entry): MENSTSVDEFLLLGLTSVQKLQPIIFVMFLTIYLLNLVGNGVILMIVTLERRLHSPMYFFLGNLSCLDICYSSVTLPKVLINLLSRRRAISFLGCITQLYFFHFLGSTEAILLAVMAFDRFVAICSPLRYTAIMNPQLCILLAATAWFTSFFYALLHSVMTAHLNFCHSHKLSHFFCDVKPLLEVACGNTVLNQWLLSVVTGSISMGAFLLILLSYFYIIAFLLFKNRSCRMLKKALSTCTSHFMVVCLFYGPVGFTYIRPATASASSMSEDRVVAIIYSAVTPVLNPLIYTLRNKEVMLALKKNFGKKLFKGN
How it was run: as §1

[5] = target: T5, UniProt Q8VGB9
T5 sequence (whole entry): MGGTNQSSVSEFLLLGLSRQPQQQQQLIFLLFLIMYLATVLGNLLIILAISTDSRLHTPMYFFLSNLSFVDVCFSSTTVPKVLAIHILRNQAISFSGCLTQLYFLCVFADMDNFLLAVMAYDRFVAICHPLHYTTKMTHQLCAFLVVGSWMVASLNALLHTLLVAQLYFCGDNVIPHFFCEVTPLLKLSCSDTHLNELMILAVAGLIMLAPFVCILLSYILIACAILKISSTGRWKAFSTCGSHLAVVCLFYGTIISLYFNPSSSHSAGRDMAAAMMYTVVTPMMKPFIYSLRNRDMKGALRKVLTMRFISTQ
How it was run: as §1

[6] = target: T6, UniProt Q8VGC6
T6 sequence (whole entry): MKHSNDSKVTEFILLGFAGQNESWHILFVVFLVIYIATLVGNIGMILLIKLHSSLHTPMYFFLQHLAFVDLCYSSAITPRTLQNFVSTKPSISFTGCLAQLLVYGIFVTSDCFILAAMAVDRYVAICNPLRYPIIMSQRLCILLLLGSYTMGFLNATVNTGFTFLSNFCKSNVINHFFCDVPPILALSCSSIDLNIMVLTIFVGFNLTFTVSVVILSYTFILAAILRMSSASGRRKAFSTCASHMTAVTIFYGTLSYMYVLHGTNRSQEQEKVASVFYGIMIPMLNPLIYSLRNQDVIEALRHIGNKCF
How it was run: as §1

[7] = target: T7, UniProt Q8VGD7
T7 sequence (whole entry): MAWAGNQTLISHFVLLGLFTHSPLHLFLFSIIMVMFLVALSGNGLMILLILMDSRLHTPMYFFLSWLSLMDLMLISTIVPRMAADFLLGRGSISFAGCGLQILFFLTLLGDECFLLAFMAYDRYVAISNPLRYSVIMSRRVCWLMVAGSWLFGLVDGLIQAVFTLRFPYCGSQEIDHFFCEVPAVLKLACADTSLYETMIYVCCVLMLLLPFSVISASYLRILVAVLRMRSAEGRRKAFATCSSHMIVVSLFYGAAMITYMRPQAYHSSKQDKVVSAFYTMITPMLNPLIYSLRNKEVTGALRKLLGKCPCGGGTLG
How it was run: as §1

[8] = target: T8, UniProt Q8VGH1
T8 sequence (whole entry): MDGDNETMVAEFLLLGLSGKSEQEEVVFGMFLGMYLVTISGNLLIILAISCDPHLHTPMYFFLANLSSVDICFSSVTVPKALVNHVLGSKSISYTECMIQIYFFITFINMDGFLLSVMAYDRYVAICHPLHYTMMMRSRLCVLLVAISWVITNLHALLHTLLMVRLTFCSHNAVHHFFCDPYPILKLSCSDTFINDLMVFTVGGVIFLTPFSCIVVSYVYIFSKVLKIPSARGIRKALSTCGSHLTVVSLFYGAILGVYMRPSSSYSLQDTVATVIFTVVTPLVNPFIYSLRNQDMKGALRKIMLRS
How it was run: as §1

[9] = target: T9, UniProt Q8VGJ1
T9 sequence (whole entry): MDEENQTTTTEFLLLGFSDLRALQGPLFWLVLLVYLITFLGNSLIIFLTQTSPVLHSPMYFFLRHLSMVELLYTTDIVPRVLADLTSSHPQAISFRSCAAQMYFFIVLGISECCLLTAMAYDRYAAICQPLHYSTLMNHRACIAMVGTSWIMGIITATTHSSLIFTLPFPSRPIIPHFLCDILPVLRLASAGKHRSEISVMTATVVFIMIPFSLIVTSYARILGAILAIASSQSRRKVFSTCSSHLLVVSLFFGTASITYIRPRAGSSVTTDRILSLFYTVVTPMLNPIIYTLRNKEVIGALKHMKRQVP
How it was run: as §1

[10] = target: T10, UniProt Q8VGJ3
T10 sequence (whole entry): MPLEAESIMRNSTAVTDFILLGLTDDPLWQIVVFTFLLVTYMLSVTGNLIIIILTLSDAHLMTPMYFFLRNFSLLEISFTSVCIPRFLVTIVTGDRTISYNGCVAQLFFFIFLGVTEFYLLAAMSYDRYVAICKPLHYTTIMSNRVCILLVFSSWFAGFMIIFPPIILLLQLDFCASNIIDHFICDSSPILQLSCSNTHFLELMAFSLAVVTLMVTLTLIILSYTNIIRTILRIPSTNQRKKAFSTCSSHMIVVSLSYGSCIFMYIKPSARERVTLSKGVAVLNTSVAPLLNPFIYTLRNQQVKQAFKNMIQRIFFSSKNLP
How it was run: as §1
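Note: active if original authors judged signal statistically different from baseline.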

Compound	odorant receptor agonist call [1]	odorant receptor agonist call [2]	odorant receptor agonist call [3]	odorant receptor agonist call [4]	odorant receptor agonist call [5]	odorant receptor agonist call [6]	odorant receptor agonist call [7]	odorant receptor agonist call [8]	odorant receptor agonist call [9]	odorant receptor agonist call [10]
O=c1cc(O)c2ccccc2o1	inactive	inactive	inactive	inactive	inactive	inactive	inactive	inactive	inactive	inactive
O=CC=Cc1ccccc1	inactive	inactive			inactive	inactive				inactive
CC(C=O)Cc1ccc2c(c1)OCO2 (configuration not stated)	inactive	inactive			inactive	active				inactive
Cc1ccc(OC(=O)Cc2ccccc2)cc1	inactive	inactive			inactive	inactive				inactive
O=Cc1ccc2c(c1)OCO2	inactive	inactive			inactive	inactive				inactive
COc1ccc(C=O)cc1	inactive	inactive			inactive	inactive				inactive
C=CCOC(=O)Cc1ccccc1	inactive	inactive	inactive	inactive	inactive	active	inactive	inactive	inactive	inactive
CCC1CCC(=O)O1 (configuration not stated)			inactive	inactive		active	inactive	inactive	inactive	
CSSC	inactive	inactive			inactive	inactive				inactive
C=CCc1ccccc1			inactive	inactive		inactive	inactive	inactive	inactive	
C=C(C)C1CC=C(C=O)CC1 (configuration not stated)	inactive	inactive			active	inactive				inactive
OCc1ccc2c(c1)OCO2	inactive	inactive			inactive	inactive				inactive
CCCCC(Br)C(=O)O (configuration not stated)	inactive	inactive			inactive	inactive				inactive
Oc1ccccc1Br	inactive	inactive			inactive	inactive				inactive
CCCCCCC(Br)C(=O)O (configuration not stated)	inactive	inactive			inactive	inactive				inactive
O=Cc1ccccc1	inactive	inactive			inactive	inactive				active
